From ChEMBL document CHEMBL5705890, “Antitumor activity of an allosteric inhibitor of centromere-associated protein-E” (Proc Natl Acad Sci U S A, 2010)

Experiments:
A498 = test: Anticancer activity against human A498 cells assessed as cell growth inhibition measured after 72 hrs by DAPI staining based analysis; format: functional
Summary of the method: (§1)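 Cells were seeded and, after 24 h, DNA content was read as T0. Cells were then exposed to varying drug concentrations for a further 72 h (T72). Fixed cells were DAPI-stained and DNA content measured by automated imaging. T72 values were normalized to T0. GI50 is the concentration giving 50% growth inhibition between T0 and Ymax, obtained by curve fitting.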

ST486 = test: Anticancer activity against human ST486 cells assessed as cell growth inhibition measured after 72 hrs by DAPI staining based analysis; format: functional
COLO 205 = test: Anticancer activity against human COLO 205 cells assessed as cell doubling measured for 72 hrs by DAPI staining based analysis; format: functional
[1] = Anticancer activity against human SW579 cells assessed as cell doubling measured for 72 hrs by DAPI staining based analysis; format: functional
[2] = Binding affinity to human CENP-E T183A/K184T mutant assessed as inhibition constant
HCC1954 [3] = test: Anticancer activity against human HCC1954 cells assessed as cell growth inhibition measured after 72 hrs by DAPI staining based analysis; format: functional
Summary of the method: (§2)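 Cells seeded, DAPI-stained DNA content of fixed cells read by imaging 24 h after seeding (T0), and again after a further 72 h exposure to a range of drug concentrations (T72). T72 values were normalized to T0. Curve fits gave the concentration producing 50% growth inhibition relative to T0 and Ymax (GI50).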

HPAF-II = test: Anticancer activity against human HPAF-II cells assessed as cell doubling measured for 72 hrs by DAPI staining based analysis; format: functional
SNU-5 = test: Anticancer activity against human SNU-5 cells assessed as cell doubling measured for 72 hrs by DAPI staining based analysis; format: functional
GCT = test: Anticancer activity against human GCT cells assessed as cell doubling measured for 72 hrs by DAPI staining based analysis; format: functional
[4] = Anticancer activity against human MT-3 cells assessed as cell growth inhibition measured after 72 hrs by DAPI staining based analysis; format: functional
RPMI-6666 = test: Anticancer activity against human RPMI-6666 cells assessed as cell growth inhibition measured after 72 hrs by DAPI staining based analysis; format: functional
COLO 320DM = test: Anticancer activity against human COLO 320DM cells assessed as cell growth inhibition measured after 72 hrs by DAPI staining based analysis; format: functional
Summary of the method: (§3)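 Cells were seeded, and DNA content at 24 h after seeding (T0) was read by imaging of fixed, DAPI-stained cells. Cells were then exposed to a range of drug concentrations for a further 72 h (T72) and DNA content was read again. T72 values were normalized to T0, and GI50 was taken from curve fits as the concentration giving 50% growth inhibition relative to T0 and Ymax.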

NCI-H520 = test: Anticancer activity against human NCI-H520 cells assessed as cell doubling measured for 72 hrs by DAPI staining based analysis; format: functional
PC-3 = test: Anticancer activity against human PC-3 cells assessed as cell doubling measured for 72 hrs by DAPI staining based analysis; format: functional
[5] = Anticancer activity against human KHOS-240S cells assessed as cell doubling measured for 72 hrs by DAPI staining based analysis; format: functional
A-427 = test: Anticancer activity against human A-427 cells assessed as cell growth inhibition measured after 72 hrs by DAPI staining based analysis; format: functional; summary of the method: as §1
COLO-320-HSR = test: Anticancer activity against human COLO 320HSR cells assessed as cell doubling measured for 72 hrs by DAPI staining based analysis; format: functional
HT-29 = test: Antitumor activity against human HT-29 cells in xenograft model assessed as tumor growth delay at 125 mg/kg relative to control; format: functional
SW684 = test: Anticancer activity against human SW684 cells assessed as cell growth inhibition measured after 72 hrs by DAPI staining based analysis; format: functional
CAL-62 = test: Anticancer activity against human CAL-62 cells assessed as cell growth inhibition measured after 72 hrs by DAPI staining based analysis; format: functional; summary of the method: as §3
J82 = test: Anticancer activity against human J82 cells assessed as cell growth inhibition measured after 72 hrs by DAPI staining based analysis; format: functional
HOS = test: Anticancer activity against human HOS cells assessed as cell doubling measured for 72 hrs by DAPI staining based analysis; format: functional
NCI-H508 = test: Anticancer activity against human NCI-H508 cells assessed as cell growth inhibition measured after 72 hrs by DAPI staining based analysis; format: functional
SK-N-AS = test: Anticancer activity against human SK-N-AS cells assessed as cell doubling measured for 72 hrs by DAPI staining based analysis; format: functional
DLD-1 = test: Anticancer activity against human DLD-1 cells assessed as cell growth inhibition measured after 72 hrs by DAPI staining based analysis; format: functional; summary of the method: as §2
Caov-3 cell line = test: Anticancer activity against human Caov-3 cells assessed as cell doubling measured for 72 hrs by DAPI staining based analysis; format: functional
[6] = Anticancer activity against human NL-SCLC3 cells assessed as cell growth inhibition measured after 72 hrs by DAPI staining based analysis; format: functional
[7] = Anticancer activity against human BC1 cells assessed as cell doubling measured for 72 hrs by DAPI staining based analysis; format: functional
NCI-H2122 = test: Anticancer activity against human NCI-H2122 cells assessed as cell growth inhibition measured after 72 hrs by DAPI staining based analysis; format: functional
MC-CAR = test: Anticancer activity against human MC-CAR cells assessed as cell doubling measured for 72 hrs by DAPI staining based analysis; format: functional
Hep 3B2 = test: Anticancer activity against human Hep3B cells assessed as cell doubling measured for 72 hrs by DAPI staining based analysis; format: functional
BeWo = test: Anticancer activity against human BeWo cells assessed as cell doubling measured for 72 hrs by DAPI staining based analysis; format: functional
RD = test: Anticancer activity against human RD cells assessed as cell growth inhibition measured after 72 hrs by DAPI staining based analysis; format: functional
A549 = test: Anticancer activity against human A549 cells assessed as cell doubling measured for 72 hrs by DAPI staining based analysis; format: functional
C-33-A = test: Anticancer activity against human C-33-A cells assessed as cell growth inhibition measured after 72 hrs by DAPI staining based analysis; format: functional; summary of the method: as §3
SAOS-2 = test: Anticancer activity against human SAOS-2 cells assessed as cell growth inhibition measured after 72 hrs by DAPI staining based analysis; format: functional
HCC1954 [8] = test: Anticancer activity against human HCC1954 cells assessed as cell doubling measured for 72 hrs by DAPI staining based analysis; format: functional
[9] = Anticancer activity against human TE 381.T cells assessed as cell growth inhibition measured after 72 hrs by DAPI staining based analysis; format: functional
Detroit 562 = test: Anticancer activity against human Detroit 562 cells assessed as cell doubling measured for 72 hrs by DAPI staining based analysis; format: functional
NCI-H295R = test: Anticancer activity against human NCI-H295R cells assessed as cell doubling measured for 72 hrs by DAPI staining based analysis; format: functional
SK-MEL3 = test: Anticancer activity against human SK-MEL3 cells assessed as cell doubling measured for 72 hrs by DAPI staining based analysis; format: functional

- Ki [2]: 11 nM
- GI50 (HCC1954 [3]): 18 nM
- GI50 (COLO 320DM): 306 nM
- GI50 (SW684): 5020 nM
- GI50 (NCI-H508): 32 nM
- GI50 (DLD-1): 60 nM
- GI50 (NCI-H2122): 29 nM
SMILES: CC(C)Oc1ccc(C(=O)N[C@H](CNC(=O)CN(C)C)Cc2ccc(-c3cn4cccc([C@H](C)O)c4n3)cc2)cc1Cl [GSK-923295A]
- GI50 (A498): 81 nM
- GI50 (ST486): 26 nM
- Activity (COLO 205): 3.3
- Activity [1]: 1.41
- Activity (HPAF-II): 2.42
- Activity (SNU-5): 1.47
- Activity (GCT): 2.3
- GI50 [4]: 41 nM
- GI50 (RPMI-6666): 88 nM
- Activity (NCI-H520): 2.15
- Activity (PC-3): 3.07
- Activity [5]: 2.44
- GI50 (A-427): 97 nM
- Activity (COLO-320-HSR): 3.25
- Activity (HT-29): 39%
- GI50 (CAL-62): 30 nM
- GI50 (J82): 114 nM
- Activity (HOS): 3.65
- Activity (SK-N-AS): 2.37
- Activity (Caov-3 cell line): 2.17
- GI50 [6]: 31 nM
- Activity [7]: 3.65
- Activity (MC-CAR): 2.03
- Activity (Hep 3B2): 2.37
- Activity (BeWo): 2.95
- GI50 (RD): 28 nM
- Activity (A549): 3.53
- GI50 (C-33-A): 47 nM
- GI50 (SAOS-2): 41 nM
- Activity (HCC1954 [8]): 2.04
- GI50 [9]: 27 nM
- Activity (Detroit 562): 2.52
- Activity (NCI-H295R): 1.52
- Activity (SK-MEL3): 1.11
